Measured values reported in ChEMBL document CHEMBL4699557, “Structure activity relationship of novel antiviral nucleosides against Enterovirus A71” (Bioorg Med Chem Lett, 2020).
The source made the active and inactive calls. The calls are words filed in the database; no cut-off is given here.

Columns and labels:
Enterovirus A71 [1] = assay: microbe, parasite or virus in culture; format: functional, organism-based, Tainin/4643/98, Vero 76; details: Enterovirus A; for EC50: Tainin/4643/98, Vero 76, 72 h
Vero 76 [2] = assay: (§1) Cytotoxicity against monkey Vero 76 cells by microscopic analysis; format: cell-based; details: chlorocebus sabaeus, vero 76
Enterovirus A71 [3] = assay: microbe, parasite or virus in culture; format: functional, organism-based; details: Enterovirus A, Tainin/4643/98, Vero 76, 72 h
Vero 76 [4] = assay: (§2) Cytotoxicity against monkey Vero 76 cells by neutral red uptake assay; format: cell-based; details: chlorocebus sabaeus, vero 76
in vitro [5] = details: monkey, Vero 76 cells
in vitro [6] = details: monkey, Vero 76 cells; remark: listed apart in the source
Enterovirus A71 [7] = assay: Antiviral activity against Enterovirus 71; format: functional, organism-based; details: Enterovirus A
[8] = Inhibition of capsid protein VP1 in Enterovirus 71; design: species or system Enterovirus A71
Coxsackievirus [9] = assay: Antiviral activity against Coxsackie virus B3 HA 201 933 infected in Vero 76 cells assessed as reduction in virus yield by visual inspection method; format: functional, organism-based; details: B3 HA 201 933, Vero 76
Outline: (§3)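 Cell-based inhibition of virus replication. Vero 76 cells for Coxsackie B3 and poliovirus 1; RD cells for enterovirus 68. Two read-outs: visual scoring of virus yield reduction and neutral red uptake for cytopathic effect. EC50 is reported, and EC90 for some visual values.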

[10] = Selectivity index, ratio for CC50 of monkey Vero 76 cells to EC50 for Coxsackie virus B3 HA 201 933 by visual inspection method; format: toxicity; details: read-out: Ratio CC50/EC50
Outline: (§4)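 Selectivity index calculated as CC50/EC50, both from the same cell line and the same read-out (visual or neutral red).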

Coxsackievirus [11] = assay: Antiviral activity against Coxsackie virus B3 HA 201 933 infected in Vero 76 cells assessed as reduction in virus-induced cytopathic effect by neutral red uptake assay; format: functional, organism-based; details: B3 HA 201 933, Vero 76
Outline: as §3

[12] = Selectivity index, ratio for CC50 of monkey Vero 76 cells to EC50 for Coxsackie virus B3 HA 201 933 by neutral red uptake assay; format: toxicity; details: read-out: Ratio CC50/EC50
Outline: as §4

enterovirus D68 [13] = assay: Antiviral activity against Enterovirus D68 US/KY/14-18953 infected in RD cells assessed as reduction in virus yield by visual inspection method; format: functional, organism-based; details: Enterovirus D, US/KY/14-18953, RD
Outline: as §3

RD [14] = assay: Cytotoxicity against human RD cells by microscopic based visual inspection method; format: cell-based
[15] = Selectivity index, ratio of CC50 for human RD cells to EC50 for Enterovirus D68 US/KY/14-18953 strain; format: toxicity
Outline: as §4

enterovirus D68 [16] = assay: Antiviral activity against Enterovirus D68 US/KY/14-18953 strain infected in RD cells assessed as reduction in virus-induced cytopathic effect by neutral red uptake assay; format: functional, organism-based; details: Enterovirus D, US/KY/14-18953, RD
Outline: as §3

RD [17] = assay: Cytotoxicity against human RD cells by neutral red uptake assay; format: cell-based
[18] = Selectivity index, ratio of CC50 for human RD cells to EC50 for Enterovirus D68 US/KY/14-18953 by neutral red uptake assay; format: toxicity; details: read-out: Ratio CC50/EC50
Outline: as §4

Poliovirus 1 [19] = assay: Antiviral activity against Poliovirus 1 Mahoney infected in monkey Vero 76 cells assessed as reduction in virus yield by visual inspection method; format: functional, organism-based; details: Enterovirus C
Outline: as §3

[20] = Selectivity index, ratio of CC50 for monkey Vero 76 cells to EC50 for Poliovirus 1 Mahoney; format: toxicity; details: read-out: Ratio CC50/EC50
Outline: as §4

Poliovirus 1 [21] = assay: Antiviral activity against Poliovirus 1 Mahoney infected in monkey Vero 76 cells assessed as reduction in virus-induced cytopathic effect by neutral red uptake assay; format: functional, organism-based; details: Enterovirus C
Outline: as §3

[22] = Selectivity index, ratio of CC50 for monkey Vero 76 cells to EC50 for Poliovirus 1 Mahoney by neutral red uptake assay; format: toxicity; details: read-out: Ratio CC50/EC50
Outline: as §4

Tacaribe virus = assay: Antiviral activity against Tacaribe virus; format: functional, organism-based; details: Mammarenavirus tacaribeense
[23] = as §1; format: cell-based; details: chlorocebus sabaeus, Vero 76 cells
[24] = as §2; format: cell-based; details: chlorocebus sabaeus, Vero 76 cells
[25] = target: 5-hydroxytryptamine receptor 2B (Homo sapiens, UniProt P41595); assay: Binding affinity to 5HT2B (unknown origin)
Chain of 5-hydroxytryptamine receptor 2B (P41595 whole entry): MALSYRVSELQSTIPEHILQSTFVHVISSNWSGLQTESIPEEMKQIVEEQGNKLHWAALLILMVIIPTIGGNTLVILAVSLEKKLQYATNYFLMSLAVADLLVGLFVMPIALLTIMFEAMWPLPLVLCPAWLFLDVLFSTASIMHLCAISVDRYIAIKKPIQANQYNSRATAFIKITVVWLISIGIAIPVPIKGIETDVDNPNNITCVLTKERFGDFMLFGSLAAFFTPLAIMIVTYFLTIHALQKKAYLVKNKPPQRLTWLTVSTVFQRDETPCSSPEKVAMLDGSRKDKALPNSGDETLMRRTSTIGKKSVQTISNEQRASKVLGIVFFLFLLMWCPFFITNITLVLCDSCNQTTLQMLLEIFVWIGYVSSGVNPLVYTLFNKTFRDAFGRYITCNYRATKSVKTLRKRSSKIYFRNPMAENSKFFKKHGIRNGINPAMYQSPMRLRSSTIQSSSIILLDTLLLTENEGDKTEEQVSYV

[26] = system: Respiratory syncytial virus; assay: Antiviral activity against Respiratory syncytial virus; format: functional, organism-based

| Compound | EC50 (Enterovirus A71 [1]) | CC50 (Vero 76 [2]) | EC50 (Enterovirus A71 [3]) | CC50 (Vero 76 [4]) | selectivity ratio (in vitro [5]) | selectivity ratio (in vitro [6]) | also measured |
| --- | --- | --- | --- | --- | --- | --- | --- |
| CCOC(=O)c1ccc(OCCC2CCN(c3ccc(C)nn3)CC2)cc1 [PIRODAVIR] | 0.86 µM | > 27 µM | 0.57 µM | 17 µM | > 31 | 30 | – |
| CC(C)[C@@H](Nc1nc(Cl)nc2c1ncn2[C@H]1[C@H](O)[C@H](O)[C@]2(CN=[N+]=[N-])C[C@H]12)C1CC1 | 5.3 µM | 32 µM | 4.8 µM | 32 µM | 6 | 6.7 | – |
| OC[C@H]1O[C@@H](n2cnc3c(NCc4cccc(C(F)(F)F)c4)ncnc32)[C@H](O)[C@@H]1O | – | – | – | – | – | – | EC50 (Enterovirus A71 [7]): 0.068 µM |
| CCn1nnc(-c2ccc(OCCC(C)CCN3CCN(c4ccncc4)C3=O)cc2)n1 (stereo not drawn) | – | – | – | – | – | – | IC50 [8]: 0.0008 µM |
| CC(C)S(=O)(=O)n1c(N)nc2ccc(/C(=N/O)c3ccccc3)cc21 [ENVIROXIME] | – | – | – | – | – | – | EC50 (Coxsackievirus [9]): < 0.01 µM; selectivity ratio [10]: > 1000; EC50 (Coxsackievirus [11]): < 0.01 µM; selectivity ratio [12]: > 450; EC50 (enterovirus D68 [13]): 0.032 µM; CC50 (RD [14]): 4.2 µM; selectivity ratio ([15]; read-out: Ratio CC50/EC50): 130; EC50 (enterovirus D68 [16]): 0.032 µM; CC50 (RD [17]): 1.5 µM; selectivity ratio [18]: 47; EC50 (Poliovirus 1 [19]): 0.015 µM; selectivity ratio [20]: > 670; EC50 (Poliovirus 1 [21]): < 0.01 µM; selectivity ratio [22]: > 490 |
| O[C@@H]1[C@H](O)[C@@H]2C[C@@H]2[C@H]1n1cnc2c(N[C@H](CC3CC3)C3CC3)nc(Cl)nc21 | 21 µM | – | 8.1 µM | 9.9 µM | > 2.4 | 1.2 | – |
| OC[C@@]12C[C@@H]1[C@@H](n1cnc3c(NC(C4CC4)C4CC4)nc(Cl)nc31)[C@H](O)[C@@H]2O | – | > 100 µM | – | 68 µM | – | – | Activity (Tacaribe virus): inactive |
| OC[C@@]12C[C@@H]1[C@@H](n1ccc3c(NC(C4CCC4)C4CCC4)nc(Cl)nc31)[C@H](O)[C@@H]2O | 32 µM | – | – | – | > 3.1 | 3.6 | CC50 [23]: > 100 µM; CC50 [24]: 86 µM |
| CC(C)[C@@H](Nc1nc(Cl)nc2c1ncn2[C@H]1[C@H](O)[C@H](O)[C@]2(CF)C[C@H]12)C1CC1 | – | 36 µM | 3 µM | 33 µM | 10 | 11 | EC90 (enterovirus D68 [13]): 7.7 µM; CC50 (RD [14]): 42 µM; selectivity ratio ([15]; read-out: Ratio): 5.4; EC50 (enterovirus D68 [16]): 16 µM; CC50 (RD [17]): 42 µM; selectivity ratio [18]: 2.6; Ki [25]: 0.934 µM |
| CC(C)[C@@H](Nc1nc(Cl)nc2c1ncn2[C@H]1[C@H](O)[C@H](O)[C@]2(CCl)C[C@H]12)C1CC1 | 4.3 µM | 32 µM | 3.9 µM | 27 µM | 7.4 | 6.9 | – |
| O[C@@H]1[C@H](O)[C@@H]2C[C@@H]2[C@H]1n1cnc2c(NC(C3CC3)C3CC3)nc(Cl)nc21 | 3.6 µM | > 100 µM | 3.4 µM | 34 µM | > 28 | 10 | EC90 (enterovirus D68 [13]): 15 µM; CC50 (RD [14]): 41 µM; selectivity ratio ([15]; read-out: Ratio): 2.7; EC50 (enterovirus D68 [16]): 9.3 µM; CC50 (RD [17]): 41 µM; selectivity ratio [18]: 4.4; Activity [26]: inactive |
| OC[C@@]12C[C@@H]1[C@@H](n1cnc3c(N[C@H](C4CCC4)C4CC4)nc(Cl)nc31)[C@H](O)[C@@H]2O | 16 µM | > 50 µM | 9.3 µM | 14 µM | > 3.1 | 1.5 | – |
| CC(C)[C@@H](Nc1nc(Cl)nc2c1ncn2[C@H]1[C@H](O)[C@H](O)[C@]2(CO)C[C@H]12)C1CC1 | – | 24 µM | 9.1 µM | 24 µM | – | – | EC90 (Enterovirus A71 [1]; Tainin/4643/98, Vero 76, time 72 hrs): 7.7 µM; EC50 (Coxsackievirus [9]): 16 µM; EC50 (Coxsackievirus [11]): 16 µM; EC50 (enterovirus D68 [13]): 32 µM; CC50 (RD [14]): > 100 µM; EC50 (enterovirus D68 [16]): 32 µM; CC50 (RD [17]): > 100 µM; EC50 (Poliovirus 1 [19]): 28 µM; EC50 (Poliovirus 1 [21]): 27 µM |
| CC(C)[C@@H](Nc1nc(I)nc2c1ncn2[C@H]1[C@H](O)[C@H](O)[C@]2(CO)C[C@H]12)C1CC1 | 18 µM | 100 µM | 20 µM | 46 µM | 5.6 | 2.3 | Ki [25]: 0.17 µM |
| CC(C)[C@@H](Nc1nc(Cl)nc2c1ncn2[C@H]1[C@H](O)[C@H](O)[C@@H]2C[C@@H]21)C1CC1 | 16 µM | > 50 µM | 12 µM | > 50 µM | > 3.1 | > 4.2 | – |
